# This is a sample that favours compounds with a hit; in the whole collection about 4.2% have one here.
# ANO1 block: blocks the mouse calcium-activated chloride channel TMEM16A | HEK293 TMEM16A/YFP iodide influx fluorescence, ionomycin | normalized B-score (activity score, 25-100; higher = stronger inhibition) at 10 µM | Q8BHY3 | AID 588511 | 310,000 compounds, 1.2% hits;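 active = ratio plate-corrected score three or more library SD toward inhibition, starting fluorescence score within five deviations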;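 also: score derived from kinetic fluorescence span divided by baseline fluorescence per well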
# UPR XBP1 act: adaptive UPR (XBP1) activation | CHO-XBP1 luciferase reporter, IRE1-XBP1 UPR activation, luminescence; percent of tunicamycin response, DMSO as zero | activation, % at 20 µM | 330,000 compounds, 0.33% hits;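 active = versus positive control, 20 µM dose yields 30% or more activation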;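 also: 100% = tunicamycin at 10 µg/mL and 0% = DMSO only wells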
#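 Test system: CHO-XBP1 luciferase reporter cells | Buffer or medium: Serum-containing F12 medium, 10% FBS | Schedule: 6 h compound exposure at 37 °C, 5% CO2 | Detection: Steady-Glo luciferase glow luminescence, 10 min after reagent addition | Read-out basis: Activation, % of tunicamycin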
# Lipid droplet: hepatic lipid droplet formation modulation. AML12 mouse hepatocytes, oleate lipid droplets, BODIPY imaging. inhibition, % at 6.5 µM. 240,000 compounds, 0.4% hits;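 active = lipid droplet intensity inhibited by at least 50%, with more than 500 cells counted; inconclusive = wells with under 300 cells, treated as cytotoxic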
#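 Material – AML12 mouse liver cells · Also added – oleate loading, 100 µM · Compound dosing – 6.5 µM single-point dosing · Times – overnight treatment with compound plus oleate · Measured by – fluorescence imaging, 20x objective, two fields per well · Read-out – percent inhibition of filter-corrected integrated lipid droplet intensity per well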
# UPR CHOP act: activators of apoptotic arm of unfolded protein response (CHOP) | AID 449763 | 330,000 compounds, 0.34% hits | activation, % at 10 µM | CHO-CHOP luciferase reporter, UPR activation, luminescence; percent of tunicamycin response over DMSO baseline;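 active = at 10 µM dose, activation of 40% or more, normalized to positive control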;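 also: 100% = tunicamycin at 10 µg/mL and 0% = DMSO alone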
#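 Test system: CHO CHOP reporter cells. Input: 500 CHO-CHOP cells per well. Medium: F12 with 10% FBS. Technique: luciferase luminescence. Measure: percent activation relative to tunicamycin control. Dosing: 10 µM compound, 0.5% DMSO. Timing: 16-18 h cell attachment, then 6 h compound exposure, 37 °C.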
# TMEM16A act: mouse TMEM16A channel activation, primary screen | Q8BHY3 | B-score at 10 µM | HEK293 TMEM16A/YFP-H148Q/I152L, iodide quench fluorescence; active compounds read low | 340,000 compounds, 0.3% hits | AID 623877;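 active = fluorescence-ratio B-score plate-corrected deviation score at least 3 library SD below zero, with starting fluorescence score within 5 deviations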;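 also: channel opened by trigger with iodide after compound preincubation; score built on the fluorescence ratio of max minus min over baseline; more negative score means more quench and so TMEM16A activation or potentiation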
# CHOP inh: inhibitors of CHOP induction in ER stress response; 220,000 compounds, 3.8% hits; CHO-K1 CHOP-promoter luciferase, tunicamycin-induced, 15-18 h; inhibition, % at 10 µM;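 active = compounds that reduced the stress-induced luciferase reporter signal by more than about 70% of percent inhibition, limit read from the data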;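 also: 0% = tunicamycin plus vehicle and 100% = wells without tunicamycin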
# TMEM16A reconf: reconfirmed blocker of mouse TMEM16A calcium-activated chloride channel; 2,300 compounds, 39% hits; shares compounds with ANO1 block; AID 652189; inhibition, % at 10 µM; HEK293 TMEM16A/YFP-H148Q, iodide quench fluorescence; ionomycin added to raise cell calcium;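 active = mean duplicate percent inhibition, scaled so buffer wells are 0 and the reference blocker 100, over three buffer SD above buffer mean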
# HEK293 Ca mobil: calcium mobilization counter-screen hit for TMEM16A inhibitor series | shares compounds with ANO1 block | AID 652231 | 2,300 compounds, 2% hits | calcium response (% of ionomycin), % at 10 µM | TMEM16A/YFP HEK293, Fluo4 calcium mobilization;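 active = duplicate-averaged calcium signal over 20% of the ionomycin maximum, relative to buffer baseline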;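 also: each well's signal is peak minus trough fluorescence divided by its pre-addition baseline; 0% = buffer wells and 100% = ionomycin wells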
# Parental YFP cnt: parental YFP-HEK293 iodide quench counter-screen activity. shares compounds with ANO1 block. ionomycin. YFP ratio F(max-min)/F0 at 10 µM. 2,300 tested, under 10 active;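 active = yellow fluorescent protein signal ratio exceeding the buffer control mean by over 5 SD of those controls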;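 also: ratio is mean of duplicate wells from kinetic YFP trace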
# ClC-1 inh: blocks the rat ClC-1 voltage-dependent chloride channel; CHO ClC-1-YFP, iodide influx fluorescence quench; iodide control reads 0, buffer control 100; 2,300 tested, under 10 active; shares compounds with ANO1 block; ratio percent, % at 10 µM;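 active = duplicate-mean ratio percent above the mean of iodide-only control wells, which defines zero, plus 5 of their SD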;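 also: higher percent means stronger block of ClC-1 iodide influx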
# Target sequence (P35524 whole entry, looked up): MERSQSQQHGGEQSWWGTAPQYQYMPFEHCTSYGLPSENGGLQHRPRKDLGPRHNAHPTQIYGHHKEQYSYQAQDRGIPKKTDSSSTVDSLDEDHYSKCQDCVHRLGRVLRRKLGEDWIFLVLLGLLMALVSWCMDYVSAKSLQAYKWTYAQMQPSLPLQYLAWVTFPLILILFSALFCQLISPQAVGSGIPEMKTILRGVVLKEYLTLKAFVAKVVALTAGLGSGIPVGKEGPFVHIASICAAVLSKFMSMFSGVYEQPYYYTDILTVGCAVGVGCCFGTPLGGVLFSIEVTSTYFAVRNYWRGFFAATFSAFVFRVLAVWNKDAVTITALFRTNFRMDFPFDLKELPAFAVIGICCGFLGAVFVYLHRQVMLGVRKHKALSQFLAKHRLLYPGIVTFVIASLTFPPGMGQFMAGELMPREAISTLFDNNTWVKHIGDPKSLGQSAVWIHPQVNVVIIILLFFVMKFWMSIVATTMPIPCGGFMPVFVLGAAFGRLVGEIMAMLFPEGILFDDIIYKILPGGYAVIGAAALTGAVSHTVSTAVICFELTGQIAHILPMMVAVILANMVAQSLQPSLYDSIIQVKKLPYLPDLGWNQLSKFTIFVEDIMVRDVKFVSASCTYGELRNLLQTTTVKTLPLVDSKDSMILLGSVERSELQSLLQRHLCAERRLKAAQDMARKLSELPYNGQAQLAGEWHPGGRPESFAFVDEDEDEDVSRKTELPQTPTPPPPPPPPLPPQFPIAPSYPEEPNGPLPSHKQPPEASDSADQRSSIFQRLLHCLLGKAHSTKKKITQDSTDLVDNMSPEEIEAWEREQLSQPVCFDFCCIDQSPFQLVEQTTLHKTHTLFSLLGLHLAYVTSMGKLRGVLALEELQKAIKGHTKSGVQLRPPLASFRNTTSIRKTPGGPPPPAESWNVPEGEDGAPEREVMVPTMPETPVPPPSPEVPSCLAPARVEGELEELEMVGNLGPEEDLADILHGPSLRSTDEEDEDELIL
# * hit, by the source's call; i = inactive; ? = inconclusive; nt = no result shown.
SMILES,ANO1 block,UPR XBP1 act,Lipid droplet,UPR CHOP act,TMEM16A act,CHOP inh,TMEM16A reconf,HEK293 Ca mobil,Parental YFP cnt,ClC-1 inh
CCSc1nnc(-c2cc(Br)ccc2N=Cc2c(C)[nH]n(-c3ccccc3)c2=O)c(=O)[nH]1,100*,-2.3,2.8,-0.7,i,17.0,21.0%*,20.0%*,-0.972,-22.0
CC(C)CNC(=O)C(=O)Nc1ccc2c(c1)N(S(=O)(=O)c1cccs1)CCC2,i,-0.6,nt,5.2,i,nt,nt,nt,nt,nt
CC1Cc2ccccc2N1S(=O)(=O)c1cccc(C(=O)NCc2ccco2)c1 (stereo not given),nt,-2.0,nt,-0.4,i,nt,nt,nt,nt,nt
NC(N)=N/N=C/c1ccc2cccc(OCc3ccccc3)c2n1,25*,5.4,21.7,-0.9,i,2.0,i,i,-1.01,-13.5
CN(C)Cc1cc(C(C)(C)c2ccccc2)ccc1O,nt,nt,nt,nt,i,nt,nt,nt,nt,nt
CCOC(=O)CSc1nc(C(C)C)nc2ccccc12,i,1.2,3.2,0.2,i,32.2,nt,nt,nt,nt
O=S(=O)(c1ccccc1Br)N(Cc1ccccc1)CC(O)COCc1ccccc1 (stereo not given),nt,-1.0,nt,2.2,nt,nt,nt,nt,nt,nt
COc1ccc(-c2csc(NC(=O)CSc3nc(SC)ns3)n2)cc1,100*,-0.8,-4.5,2.6,i,-4.3,21.0%*,i,-1.01,-6.0
O=C(NC(=S)Nn1cnc2c(cnn2-c2ccccc2)c1=O)c1ccc(Cl)cc1,i,0.8,-7.2,3.4,i,4.0,nt,nt,nt,nt
Cc1ccc(S(=O)(=O)Nc2nc3ccccc3nc2NCc2ccco2)cc1C,100*,-0.8,nt,-0.6,i,38.2,i,i,-0.975,-15.0
CSc1ccccc1-c1nnc(-c2ccc(C)cc2)o1,25*,8.2,nt,6.7,i,12.9,i,i,-1.2,3.0
CCN1CCN(C(=O)c2cc(S(=O)(=O)Nc3ccc(S(C)(=O)=O)cc3)ccc2Cl)CC1,i,-7.8,-4.1,1.4,i,2.1,nt,nt,nt,nt
CC1(C)C(N(O)C(=O)Nc2ccc(Cl)cc2)N(c2ccc(Cl)cc2)C(=O)N1CC(=O)NN (stereo not given),i,-3.0,16.1,-2.0,i,-11.0,nt,nt,nt,nt
Cc1ccccc1CSCCNC(=S)Nc1ccccc1,i,-1.9,-3.1,-2.0,i,-8.1,nt,nt,nt,nt
COC(=O)CSc1nnc2n1C(C)(C)Cc1ccccc1-2,i,1.3,nt,-1.1,i,19.4,nt,nt,nt,nt
COc1ccc(C(=O)C2CCN(CC(=O)Nc3ccccc3F)CC2)cc1,25*,-2.9,2.3,-1.0,i,nt,i,i,-0.905,-4.0
Cc1ccc(C(C)C)c(OCC(=O)NNC(=O)Cn2[nH]c(=O)c3ccccc3c2=O)c1,nt,-0.5,nt,-0.9,i,nt,nt,nt,nt,nt
FC(F)(F)c1nc(N2CCCC2)ncc1-c1nnnn1-c1ccc(Cl)cc1,25*,-0.1,-1.3,0.5,i,67.0,i,i,-1.1,-20.0
CCOC(=O)c1c(C)[nH]c(C(=O)C(C)Sc2ccc(Cl)cc2)c1C (stereo not given),25*,0.7,nt,1.8,i,62.8,32.5%*,i,-1.02,-20.5
Cc1ccc(SCc2ccc(C(=O)N3CCCCC3)cc2)cc1,100*,4.0,1.0,-0.5,i,33.4,i,i,-1.1,-5.5
O=C1/C(=C/c2ccccc2Cl)SC(=S)N1CCCC(=O)N(CCO)c1ccccc1,i,-5.2,-9.3,-1.4,i,nt,nt,nt,nt,nt
Cc1onc(-c2ccccc2)c1C(=O)N1CCN(c2ccccc2F)CC1,i,2.0,-12.6,0.3,i,nt,nt,nt,nt,nt
Cc1cccc(NC(=O)CN2C(=O)N/C(=C\c3cccn3-c3cccc(C(=O)O)c3)C2=O)c1,i,-1.1,3.3,1.7,i,2.0,nt,nt,nt,nt
c1ccc(Nc2nc(NCc3ccco3)c3ccccc3n2)cc1,25*,20.8,-16.9,17.8,i,47.4,47.0%*,i,-1.14,-8.5
CCOC(=O)c1c(C)n(C)c2ccc(OC(C)=O)cc12,i,-0.2,-4.3,1.3,i,1.2,nt,nt,nt,nt
SMILES,ANO1 block,UPR XBP1 act,Lipid droplet,UPR CHOP act,TMEM16A act,CHOP inh,TMEM16A reconf,HEK293 Ca mobil,Parental YFP cnt,ClC-1 inh
CC(C)n1c(SCC(=O)Nc2nc3ccccc3s2)nc2c1c(=O)n(C)c(=O)n2C,i,4.3,nt,3.4,i,20.9,nt,nt,nt,nt
Fc1ccc2[nH]c3c(NCc4ccccc4)ncnc3c2c1,100*,-2.3,-15.1,2.8,i,nt,66.0%*,i,-1.02,-25.5
Fc1ccc(CSc2nc3ccccc3[nH]2)c2ccccc12,100*,1.8,6.5,-2.6,i,69.4,32.5%*,i,-0.848,-5.0
CSc1ncc(C(=O)Nc2ccccc2F)c(-c2ccccc2)n1,i,-0.2,3.9,-1.7,i,nt,nt,nt,nt,nt
N#Cc1nc(COc2ccccc2F)oc1NCCCn1ccnc1,100*,-0.6,nt,0.2,nt,30.6,i,i,-1.22,-8.5
CCc1ccc(Nc2ncc3c(n2)CC(c2ccc(OC)cc2)CC3=O)cc1 (stereo not given),i,-1.0,nt,1.2,i,50.0,nt,nt,nt,nt
CCN(CC)S(=O)(=O)c1ccc(Cl)c(NC(=O)COC(=O)c2ccc(O)cc2)c1,25*,-0.3,3.1,-2.3,i,-4.7,45.0%*,i,-0.911,-8.5
CN1CCc2ccc(NC(=O)c3ccc(C(F)(F)F)cc3)cc2C1,i,1.7,-2.2,1.0,i,nt,nt,nt,nt,nt
O=C(COC(=O)c1cc[n+]([O-])cc1)Nc1ccc(SC(F)F)cc1,i,-2.4,-22.9,3.1,i,3.8,nt,nt,nt,nt
COc1ccc2c(c1)CCc1c(C(=O)NC3CCCCC3)noc1-2,100*,-0.7,-1.9,3.1,i,58.4,i,i,-0.841,-4.5
CC(=O)c1cccc(NC(=S)NC(=O)c2cccc(Cl)c2)c1,25*,-0.5,2.1,0.9,i,16.3,i,28.0%*,-1.22,-5.5
Cc1ccc2c(-c3csc(N)n3)c[nH]c2c1,i,2.5,-19.9,1.8,nt,nt,nt,nt,nt,nt
Cc1c(O)ccc2c(CN3CCN(Cc4ccccc4)CC3)cc(=O)oc12,i,1.8,17.8,-2.5,i,nt,nt,nt,nt,nt
